In publication PMC12017310 (Science Advances, 2025):
Peptide text beside a SMILES is read from it. * marks the point of attachment. Cbz = O=C(OCc1ccccc1)*

Columns and labels:
CDK12 = CDK12 (Homo sapiens, UniProt Q9NYV4); assay: Western blot of CDK12 in PCa cell lines; assay type: cell-based; details: 22Rv1, MG132 pre-treatment 2 hours, then BSJ-5-63
In short: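 Equal protein amounts separated by SDS-PAGE and transferred to PVDF. Primary antibodies in 5% BSA/TBST overnight at 4°C; secondary antibody 1 h at room temperature. Blots shown are representative of three independent experiments.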

BID-PC4 PDX = assay: In vivo BID-PC4 PDX model; set-up: species or system male SCID mice; details: BSJ-5-63 25 mg/kg ip; olaparib 50 mg/kg p.o.
In short: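 Tumour bits in 50 μl PBS plus 50 μl Matrigel implanted subcutaneously (right flank) into intact male SCID mice. At ~150 mm3, randomised into four groups (n = 5): vehicle (5% DMSO/15% Solutol HS-15/80% saline) p.o., PARP inhibitor 50 mg/kg p.o., test compound 25 mg/kg ip, or sequential combination. Body weight recorded daily. Run for 3 weeks or until 2 cm tumour length; tumours excised and weighed.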

22Rv1 xenografts = assay: In vivo 22Rv1 xenograft model; set-up: species or system male SCID mice; details: BSJ-5-63 25 mg/kg ip; olaparib 50 mg/kg p.o.
In short: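 22Rv1 cells (5 × 10^6 in 50 μl plus 50 μl Matrigel) injected subcutaneously into the right flank; n = 5/group, randomised at ~150 mm3. Volume = length × width² × 0.5. Monotherapy: 50 mg/kg ip daily or 1 day on/2 days off for 12 days; vehicle 5% DMSO/15% Solutol HS-15/80% saline. Sequential arms: test compound 25 mg/kg ip and PARP inhibitor 50 mg/kg p.o. Tumours weighed; H&E and cleaved caspase-3 IHC performed.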

DU145 xenografts = assay: In vivo DU145 xenograft model; set-up: species or system male SCID mice; details: BSJ-5-63 25 mg/kg ip; olaparib 50 mg/kg p.o.
In short: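 DU145 xenografts were set up subcutaneously with Matrigel in the right flank. At ~150 mm3, mice were randomised into four groups (n = 5): vehicle p.o., PARP inhibitor 50 mg/kg p.o., test compound 25 mg/kg ip, or sequential combination. Dosing volume 0.1 ml/10 g. Body weight recorded daily. Study ended after 3–4 weeks or at 2 cm tumour length.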

PCa cells = assay: Colony formation assay; assay type: cell-based, human; details: cell viability and colony formation assays
In short: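 Seeding was 30,000 cells/well for 22Rv1 (six-well plates), with overnight attachment before treatment. Colonies grown 14 days at 37°C, 5% CO2, with weekly medium change. Stained with 0.1% crystal violet and quantified by image analysis. Three independent experiments.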

[1] = test system: CDK12-KO 22Rv1 xenografts; assay: In vivo CDK12-KO 22Rv1 xenograft model; set-up: species or system male SCID mice; details: olaparib 50 mg/kg, p.o., daily
In short: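 CDK12-KO (two sgRNAs) and AAVS1-control 22Rv1 cells made by lentiviral spin infection of Cas9-expressing cells (blasticidin 20 μg/ml). Implanted subcutaneously (5 × 10^6 with Matrigel). At ~150 mm3, each line randomised to vehicle p.o. or PARP inhibitor 50 mg/kg p.o. daily for 3 weeks (or until 2 cm tumour length). Tumours excised and weighed.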

[2] = In vitro mouse liver microsomal stability assay; assay type: in vitro ADME; details: liver microsomes
In short: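 Mouse liver microsomes (0.5 mg/ml) incubated with 1 μM test compound at 37°C with NADPH cofactor (1 mM).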

Sequence of CDK12 (Q9NYV4 whole entry): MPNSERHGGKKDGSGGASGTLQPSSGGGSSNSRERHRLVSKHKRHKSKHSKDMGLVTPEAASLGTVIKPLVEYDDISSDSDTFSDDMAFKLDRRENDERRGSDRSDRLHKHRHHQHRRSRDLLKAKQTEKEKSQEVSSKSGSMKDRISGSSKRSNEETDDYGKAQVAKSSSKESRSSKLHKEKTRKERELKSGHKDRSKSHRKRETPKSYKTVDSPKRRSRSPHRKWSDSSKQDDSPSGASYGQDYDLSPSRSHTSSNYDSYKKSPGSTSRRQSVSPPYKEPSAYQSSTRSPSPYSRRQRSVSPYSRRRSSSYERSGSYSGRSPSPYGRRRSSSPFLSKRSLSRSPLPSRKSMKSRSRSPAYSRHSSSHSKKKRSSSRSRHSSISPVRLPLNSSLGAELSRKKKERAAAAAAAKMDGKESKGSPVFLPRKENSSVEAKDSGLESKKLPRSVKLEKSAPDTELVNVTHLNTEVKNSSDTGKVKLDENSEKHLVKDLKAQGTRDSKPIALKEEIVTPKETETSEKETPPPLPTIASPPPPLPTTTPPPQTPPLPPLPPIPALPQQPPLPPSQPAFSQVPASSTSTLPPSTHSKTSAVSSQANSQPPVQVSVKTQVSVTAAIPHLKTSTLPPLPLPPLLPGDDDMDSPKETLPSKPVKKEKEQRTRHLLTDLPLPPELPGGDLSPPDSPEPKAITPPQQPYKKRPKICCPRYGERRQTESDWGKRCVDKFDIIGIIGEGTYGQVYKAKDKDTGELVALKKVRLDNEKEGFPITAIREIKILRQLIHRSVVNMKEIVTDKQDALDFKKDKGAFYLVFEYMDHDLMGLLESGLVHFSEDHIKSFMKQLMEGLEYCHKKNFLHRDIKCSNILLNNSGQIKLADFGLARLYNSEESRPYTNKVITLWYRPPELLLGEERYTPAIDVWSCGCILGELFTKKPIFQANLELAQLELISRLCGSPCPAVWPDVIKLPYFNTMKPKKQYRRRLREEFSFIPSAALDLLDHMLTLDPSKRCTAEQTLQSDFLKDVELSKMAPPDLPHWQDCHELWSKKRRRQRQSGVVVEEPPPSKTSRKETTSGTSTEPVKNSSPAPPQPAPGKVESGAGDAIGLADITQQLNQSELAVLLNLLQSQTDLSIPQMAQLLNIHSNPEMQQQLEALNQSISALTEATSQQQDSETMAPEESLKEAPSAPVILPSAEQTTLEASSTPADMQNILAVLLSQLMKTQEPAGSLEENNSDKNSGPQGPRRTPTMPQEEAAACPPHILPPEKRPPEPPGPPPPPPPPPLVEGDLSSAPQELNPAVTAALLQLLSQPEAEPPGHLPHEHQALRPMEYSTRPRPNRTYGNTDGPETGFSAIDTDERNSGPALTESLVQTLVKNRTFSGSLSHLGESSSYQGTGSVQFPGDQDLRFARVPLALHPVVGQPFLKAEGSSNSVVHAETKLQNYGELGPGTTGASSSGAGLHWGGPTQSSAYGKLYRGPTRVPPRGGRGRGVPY
Sequence of CDK12 (O75909 whole entry partner): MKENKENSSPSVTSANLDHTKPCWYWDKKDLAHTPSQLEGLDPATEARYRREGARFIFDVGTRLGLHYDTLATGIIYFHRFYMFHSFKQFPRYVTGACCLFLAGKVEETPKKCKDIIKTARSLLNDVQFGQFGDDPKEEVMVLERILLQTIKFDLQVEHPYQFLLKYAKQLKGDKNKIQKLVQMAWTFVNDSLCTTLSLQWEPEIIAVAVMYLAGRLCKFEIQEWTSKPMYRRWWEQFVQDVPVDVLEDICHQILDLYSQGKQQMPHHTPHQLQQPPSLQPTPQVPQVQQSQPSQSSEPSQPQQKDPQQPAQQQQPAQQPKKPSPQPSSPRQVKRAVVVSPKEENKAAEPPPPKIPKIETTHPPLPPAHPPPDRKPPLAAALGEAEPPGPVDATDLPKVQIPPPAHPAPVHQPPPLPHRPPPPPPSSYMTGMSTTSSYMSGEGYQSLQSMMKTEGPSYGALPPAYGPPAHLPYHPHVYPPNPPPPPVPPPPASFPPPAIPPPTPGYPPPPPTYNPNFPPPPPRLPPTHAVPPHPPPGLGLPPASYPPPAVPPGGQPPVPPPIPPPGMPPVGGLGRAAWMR

## CC(C)C[C@@H](C=O)NC(=O)[C@H](CC(C)C)NC(=O)[C@H](CC(C)C)NC(=O)OCc1ccccc1 [MG132] (Cbz-Leu-Leu-Leu-aldehyde)
CDK12
  BSJ-5-63–induced degradation of CDK12/7/9 after pretreatment with the proteasome inhibitor: rescued

## O=C(c1cc(Cc2n[nH]c(=O)c3ccccc23)ccc1F)N1CCN(C(=O)C2CC2)CC1 [Olaparib]
BID-PC4 PDX
  BID-PC4 PDX tumor growth, monotherapy: insensitive
22Rv1 xenografts
  22Rv1 tumor growth, monotherapy: partial inhibition
  number of apoptotic cells in 22Rv1 tumors, monotherapy: notably increased
DU145 xenografts
  DU145 tumor growth, monotherapy: only partial inhibition of tumor growth
PCa cells
  sensitivity of CDK12-KO 22Rv1 cells compared with AAVS1 control: significantly enhanced sensitivity
[1]; 3 weeks
  tumor growth of CDK12-KO 22Rv1 xenografts: marked sensitivity
[1]; day 21
  tumor weight of CDK12-KO 22Rv1 xenografts: reduction in tumor weight

## CCN(CC)CCNC(=O)c1c(C)[nH]c(/C=C2\C(=O)Nc3ccc(F)cc32)c1C [Sunitinib]
[2]
  half-life at 1 μM: 10 min
  microsomal CLint at 1 μM: 69 µL/min/mg
